Assay outcomes deposited in PubChem by The Scripps Research Institute Molecular Screening Center.
OXTR potentiator: potentiators of human oxytocin receptor; actives 0.061% (n = 320,000); AID 2445; activation, % at 3 µM; P30559; CHO-OTR cells, Fluo-8 calcium fluorescence, potentiator mode; 0% = oxytocin EC15, 100% = EC100;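 active = activation above that plate's cutoff, the mean activation of tested compounds plus 3 SD, cut at about 6.6% in these data, passing the limit was not always enough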;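 note: 100% uses oxytocin at 75 nM as the full agonist control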
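Material: human OTR in CHO cells. Compound: 3.0 µM, one dose. Timing: compound 6 min at room temperature before oxytocin, 100 s read. Evaluation: % activation of max/min ratio relative to oxytocin controls. Replication: single well per compound, singlicate. Signal: Fluo-8 calcium dye fluorescence.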
TRPML3 ag: agonists of human TRPML3 channel. activation, % at 3 µM. HEK293 TRPML3-YFP, Fluo-8 calcium fluorescence; 100% = the carbachol control signal. Q8TDD5. actives 0.29% (n = 220,000);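 active = activation above its plate's cutoff, the mean activation of the plate's test wells plus 3 SD, cut at about 12% in these data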;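 note: 0% = DMSO only wells and 100% = carbachol wells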
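system = HEK293 cells stably carrying human TRPML3-YFP | doses = one concentration, 3 µM nominal, 0.3% DMSO | timing = dye loading 1 h 37 °C then 30 min ambient, 125 s read | detection = Fluo-8 calcium dye fluorescence, ex 470-495, em 515-575 nm | benchmarks = high control carbachol 87 µM, low control DMSO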
V1aR counter: V1a receptor agonism, counter-screen for OXTR agonists; activation, % at 3 µM; AID 2797; CHO-V1R cells, Fluo-8 calcium fluorescence, agonist mode; 0% DMSO, 100% 3 nM vasopressin; P37288; actives 0.25% (n = 320,000);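 active = activation above the mean activation of all tested compounds plus 3 SD, per screening run, cut at about 20% in these data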;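 note: signal is peak over basal fluorescence ratio across a 100 second FLIPR read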
Target sequence (P37288 whole entry, looked up): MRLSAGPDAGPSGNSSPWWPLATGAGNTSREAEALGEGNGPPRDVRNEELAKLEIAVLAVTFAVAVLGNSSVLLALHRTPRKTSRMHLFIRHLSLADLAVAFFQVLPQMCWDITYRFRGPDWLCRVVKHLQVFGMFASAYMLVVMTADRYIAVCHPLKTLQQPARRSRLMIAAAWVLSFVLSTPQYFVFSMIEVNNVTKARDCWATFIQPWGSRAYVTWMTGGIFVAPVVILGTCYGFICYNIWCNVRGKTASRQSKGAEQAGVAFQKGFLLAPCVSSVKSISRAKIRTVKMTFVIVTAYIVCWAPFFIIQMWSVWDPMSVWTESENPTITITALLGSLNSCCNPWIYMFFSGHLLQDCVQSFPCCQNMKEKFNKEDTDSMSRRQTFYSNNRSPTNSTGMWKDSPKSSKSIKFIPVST
zfTRPN1 agonist: zebrafish TRPN1 (NompC) channel agonism | actives 0.18% (n = 220,000) | activation, % at 3 µM | HEK293 zebrafish TRPN1-YFP, Fluo-8 calcium fluorescence; 100% = response to 87 µM carbachol | AID 1424;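 active = activation above its plate's cutoff, the mean activation of test wells on that plate plus 3 SD, cut at about 19% in these data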;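 note: 0% = DMSO alone and 100% = 87 µM carbachol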
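Material: zebrafish TRPN1-YFP in HEK293 cells. Doses: one dose of 3 µM, 0.3% DMSO. Incubation: dye 1 h 37 °C plus 30 min RT. Measured by: intracellular calcium fluorescence with Fluo-8.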
OXTR agonist: activates the human oxytocin receptor | activation, % at 3 µM | CHO-OTR cells, Fluo-8 calcium fluorescence; normalized: DMSO 0%, oxytocin 100% | P30559 | actives 0.32% (n = 320,000);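 active = activation above the mean of all tested compounds plus 3 SD, cutoff set per screening run, cut at about 20% in these data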;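 note: peak over basal fluorescence ratio from a 100 s FLIPR kinetic read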
OXTR ag confirm: confirmation of human oxytocin receptor agonists; shares compounds with OXTR agonist; activation, % at 3 µM; actives 20% (n = 390); CHO-OTR cells, Fluo-8 calcium fluorescence, agonist;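 active = mean activation above about 20% derived from the earlier single-dose screen, limit read from the data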;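 note: peak over minimum fluorescence ratio per well during a 100 second FLIPR read; 0% = DMSO alone and 100% = oxytocin high control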
V1R ag counter 3x: counter-screen for oxytocin receptor agonists: V1a receptor agonists; shares compounds with OXTR agonist; CHO-V1R cells, Fluo-8 calcium fluorescence, agonist; activation, % at 3 µM; actives 10% (n = 390); AID 434991;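 active = mean activation over triplicate exceeds the hit threshold set in the earlier primary screen, cut at about 20% in these data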;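 note: peak over basal fluorescence ratio within a 100 second read; 0% = DMSO alone and 100% = 3 nM vasopressin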
OXTR pot confirm: human OXTR potentiation, confirmation; shares compounds with OXTR potentiator; activation, % at 3 µM; CHO-OTR cells, Fluo-8 calcium fluorescence; scaled from low-dose to maximal oxytocin; 180 tested, under 10 active;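 active = mean percent activation over triplicates above a cutoff set from solvent-only control plates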;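 note: compounds tested in the presence of an EC15 dose of oxytocin; 0% = EC15 oxytocin with DMSO and 100% = EC100 oxytocin with DMSO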
Numbers without * were called inactive; . = no result given. In the library only some 0.55% were active in any assay of this set; here they are far more common.

SMILES	OXTR potentiator	TRPML3 ag	V1aR counter	zfTRPN1 agonist	OXTR agonist	OXTR pot confirm	others
COc1ccccc1CN(C)C(=O)c1ccc(S(=O)(=O)Nc2c(C)n(C)n(-c3ccccc3)c2=O)cc1	-1	.	0	.	-1	.
COc1ccc(S(=O)(=O)N(C)c2ccc(C(=O)NCC3CCCO3)cc2)cc1OC (stereo not drawn)	14*	.	1	.	2	-4
O=C(CCc1ccccc1)N1CCN(S(=O)(=O)c2cccs2)CC1	13*	.	1	.	3	-4
Cc1ccc(CC(=O)NCCc2ccc(S(N)(=O)=O)cc2)cc1	-8	.	0	.	0	.
CCOc1ccc(-n2cnc3scc(-c4ccc(OC)c(OC)c4)c3c2=O)cc1	11*	0	-1	0	-2	-3
Cc1ccc(-n2ncc3c(N4CCC(C(N)=O)CC4)ncnc32)c(C)c1	13*	0	-1	-1	0	-2
Cc1ccccc1-c1nnc(SCC(=O)Nc2c(C)n(C)n(-c3ccccc3)c2=O)o1	11*	1	0	-1	1	0
Oc1ccccc1CNc1cnc2ccccc2c1	-14	1	13	3	22*	.	OXTR ag confirm=13;V1R ag counter 3x=13
Cc1cc(C)c(S(=O)(=O)NCC2CCC(C(=O)NCCCN3CCC(C)CC3)CC2)c(C)c1 (stereo not drawn)	-9	.	2	.	1	.
O=C(NC(Cc1cccc(F)c1)C(=O)O)C1CCCCC1 (stereo not drawn)	8.1*	.	1	.	1	-10
O=C(N/N=C\c1cn(-c2ccccc2)nc1-c1ccccc1)c1ccc(Br)o1	-16	0	1	-1	-1	.
O=C(NCCc1ccccc1)NC1CCCCC1	12*	0	-1	2	0	-3
O=C(OC(C(=O)NCc1ccccc1)c1ccccc1)c1ccco1 (stereo not drawn)	14*	.	-1	.	0	-2
O=C(Cc1cccs1)N(Cc1ccco1)C1(C(=O)NC2CCCC2)CCCCC1	-19	0	6	-2	20*	.	OXTR ag confirm=0;V1R ag counter 3x=0
CN(C)c1ccc(CNC(=O)C2CCN(S(=O)(=O)c3ccc4c(c3)CCC(=O)N4)CC2)cc1	11*	0	0	0	0	-4
COC(=O)c1cc(C(=O)Nc2cccc(C)n2)cc([N+](=O)[O-])c1	9.1*	0	-1	-1	-1	0
Cc1cc(Br)ccc1NC(=O)CN(C)C(=O)CSCc1ccccc1	-15	.	-1	.	0	.
C=C[C@]1(C)C[C@@H](OC(=O)CSCCN(CC)CC)[C@]2(C)C(C)CC[C@]3(CCC(=O)[C@H]32)[C@@H](C)[C@@H]1O (stereo partly drawn)	-3	.	2	.	0	.
COC(=O)[C@]12C(=O)NC[C@H](CN1c1ccc(Cl)c(C)c1)N2C	-3	.	0	.	0	.
COc1ccc(Cl)cc1NC(=O)CN(C)C1CCS(=O)(=O)C1 (stereo not drawn)	0	.	1	.	0	.
O=C(NC1CCCCCC1)C(=S)NCCc1ccccc1	-14	-1	1	1	-2	.
CC(C)=NOC(=O)c1c(C)noc1-c1snnc1C	0	1	1	1	0	.
COc1ccccc1OCCNC(=O)c1cc(=O)[nH]c2ccccc12	9.1*	1	0	2	0	-2
COC(=O)c1c(C)noc1-c1snnc1C	11*	2	0	1	1	-7
O=C(c1ccc(Cl)c(S(=O)(=O)N2CCCCC2)c1)N1CCCC(C(F)(F)F)C1 (stereo not drawn)	-3	.	3	.	2	.
SMILES	OXTR potentiator	TRPML3 ag	V1aR counter	zfTRPN1 agonist	OXTR agonist	OXTR pot confirm	others
O=C1NC(=O)C(CC(=O)N(Cc2ccco2)C2(C(=O)NC3CCCC3)CCCCC2)N1 (stereo not drawn)	-13	1	0	3	-1	.
CNc1ccc(C(=O)OCC(=O)Nc2ccnn2C(C)C)cc1[N+](=O)[O-]	0	.	0	.	0	.
O=C(CCc1ccc(S(=O)(=O)N2CCOCC2)cc1)OCC(=O)c1ccccc1F	-9	.	3	.	3	.
CCOC(=O)Cn1c(=NC(=O)CSC(C)=O)sc2cc(OC)ccc21	-10	0	0	-2	-1	.
O=S(=O)(Nc1ccccc1)c1cccc2nsnc12	-5	.	0	.	0	.
Cc1cc(NC(=O)CSCC(=O)N2CCN(c3ccccc3)CC2)no1	-7	.	1	.	0	.
Cc1nn(-c2ccccc2)c(N)c1Sc1cccc([N+](=O)[O-])c1	-12	0	2	3	-1	.
O=C(NC(=S)Nc1ccccc1N1CCOCC1)c1ccc(Br)cc1	14*	.	1	.	-1	3
COC(=O)Cn1c(=NC(=O)CSCC(=O)NC2CCCCC2)sc2cc(OC)ccc21	17*	0	-1	1	-1	-4
COc1cccc(-n2cnc3scc(-c4cccs4)c3c2=O)c1	-8	-1	-1	-2	-2	.
Cc1cc(C)nc(-n2nc(C)c(Sc3ccc(F)cc3)c2N)n1	11*	0	-1	-2	-2	-7
COc1ccc2nc(NC(=O)CSc3nnc(C)s3)sc2c1	10*	0	0	1	1	-4
CC(C)C1CCC(C(=O)N[C@H](Cc2ccccc2)C(=O)O)CC1 (stereo partly drawn)	-4	1	0	0	0	.
CN(C)CC(O)COC(c1ccccc1)c1ccccc1 (stereo not drawn)	11*	1	3	0	1	1
CCN(CC)C(=O)C1CCN(c2ncnc3c2cnn3-c2ccc(C)cc2C)CC1	-12	1	-1	0	-1	.
Cc1ccc2c(CC(=O)NCCc3ccc(S(N)(=O)=O)cc3)coc2c1	9.3*	0	-1	2	0	-3
CCC(=O)Nn1c(C2CCC2)nc2ccccc2c1=O	13*	.	0	.	-1	-2
COc1ccc2nc(NC(=O)CSc3nc(SC)ns3)sc2c1	-4	0	1	0	-1	.
O=C(CCC1CCCNC1)c1ccccc1 (stereo not drawn)	4	.	1	.	1	.
O=C(O)c1cccc(NS(=O)(=O)c2cccc3nsnc23)c1	10.0*	1	-1	0	1	-2
COc1cccc(OC)c1C(=O)Nn1c(C2CCC2)nc2ccccc2c1=O	4	0	-1	1	-2	.
